System: MS2 coat protein
Experiment: apparent Kd, MS2 coat protein; higher = weaker binding; RNA-MaP array; FMN 200 µM where present
Procedure, shortened: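 Each design was made on Illumina sequencing-chip clusters by stalled E. coli RNA polymerase and titrated with SNAP-549-labelled MS2 coat protein from 0.7 or 1.5 nM, doubling to 3 µM, in the absence and then the presence of constant ligand. The buffer was 100 mM Tris-HCl pH 7.5, 80 mM KCl, 4 mM MgCl2, BSA, DTT, yeast tRNA and Tween-20. The apparent Kd is the median of filtered per-cluster fits of binding curves, with green signal normalised to red-channel RNA signal and control-cluster median Fmax.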

[1] = designed as: OFF switch for flavin mononucleotide, no ligand
[2] = ligand present: flavin mononucleotide, designed as: OFF switch for flavin mononucleotide
[3] = designed as: ON switch for flavin mononucleotide, no ligand
[4] = ligand present: flavin mononucleotide, designed as: ON switch for flavin mononucleotide

AUUCGACAUGAGGAUCACCCAUGUAAGGAUAUGAUAGUUCUGAUAAGGGCUAGCCUAUUCAGAAGGUACGUGGC
apparent Kd [1]: 0.0355 µM | apparent Kd [2]: 0.0314 µM

GAUCUCGUAGUGAGGAUAUUGCUCAUAGACAAUAGUAAGAAGGCACAUGAGGAUCACCCAUGUCGAGUGAGGUU
apparent Kd [1]: 0.0699 µM | apparent Kd [2]: 0.143 µM

GGAAAGCAAGGAUAUGCAAACAAACAAACAAACAAAAGGGAACAUGAGGAUCACCCAUGUAGAAGGUGCAAACA
apparent Kd [1]: 0.0408 µM | apparent Kd [2]: 0.0325 µM

AAAACGUGAGGAUAUCCAAUAUAUGACAUGAGGAUCACCCAUGUUUCCACUCGUACCUCCGGAGAAGGCACUUUUU
apparent Kd [1]: 0.0546 µM | apparent Kd [2]: 0.0449 µM

GGCUAGUCAGGAUAUACGAACAUGUCAAAAGACGUGAAGGGACAUGAGGAUCACCCAUGUAGAAGGGACUAGCA
apparent Kd [1]: 0.028 µM | apparent Kd [2]: 0.158 µM

GGACGCUAAGGAUAUACAUGAGGAUCACCCAUGUAGCCCGAAAGGGCGCGUUCCUUCUGUAGAAGGUGGCUAAA
apparent Kd [1]: 0.017 µM | apparent Kd [2]: 0.0254 µM

GGGCGUAAUACAUGAGGAUCACCCAUGUCAGAAAGGGUAAUCAGAAGGUACUAUUAGAGAAAGAGUAAGGAUAUGAAUACGCCC
apparent Kd [3]: 0.876 µM | apparent Kd [4]: 0.169 µM

GUAGAGUAAGGAUAUGAUGAAUAGGAUAGAAUGGUUAGAAAUCAGAAGGUACAUGAGGAUCACCCAUGUAAUGU
apparent Kd [1]: 0.0227 µM | apparent Kd [2]: 0.0208 µM

CAGCGAAAGCUGAAUCUGUAGAGAGAGGAUAUACAAGAUAUCAUCCAUACAUGAGGAUCACCCAUGUAGAAGGCUCUCUACAGU
apparent Kd [1]: 0.00503 µM | apparent Kd [2]: 0.00723 µM

GUAAGCGACCAGAAGGGUGACAUGAGGAUCACCCAUGUAGAUGUGUUCCCGCUUGGGAACCGUCCACAGGAUAUGGUUGGCUAU
apparent Kd [3]: 0.0353 µM | apparent Kd [4]: 0.018 µM

UUGGACGUCGUAGGAUAAGUAGGAUAUUCCUACAUGAGGAUCACCCAUGUUGACAUGGAAGAAGGACAGAAGGACGAUGUCCAU
apparent Kd [3]: 0.0962 µM | apparent Kd [4]: 0.00448 µM

UUGAUUAUACAAGGAUAUCAAUUGUAAUUGAGACUUACAUGAGGAUCACCCAUGUUAAUAUUUUUUGAGAAGGUGUAUUUUCAG
apparent Kd [3]: 0.0272 µM | apparent Kd [4]: 0.0254 µM

ACUAUACGAGGAUAUGCUGUCAGUACUCCGAGGUUAGUUUGACAUGAGGAUCACCCAUGUAGAAGGCGUUUACU
apparent Kd [1]: 0.0248 µM | apparent Kd [2]: 0.0222 µM

UGUGUCAUCGAGAAGGCCUCAACAUGAGGAUCACCCAUGUUGUAAUAUGGGAGGAUAUCGAUGAUACAGCUACGUUUCGUAGCC
apparent Kd [3]: 0.0184 µM | apparent Kd [4]: 0.00567 µM

AGCUGUGGCCGAGGAUAUCUACUAAUCCAAACCGAAAUAUAAUCGGACAUGAGGAUCACCCAUGUAGAGAAGGCGGUCUCAGCA
apparent Kd [1]: 0.254 µM | apparent Kd [2]: 0.41 µM

GGGAAGUAAGGAUAUGCUGCUCGUCACUUGCGUGAUGAGUAGCAGAAGGUACAUGAGGAUCACCCAUGUAAAGA
apparent Kd [1]: 0.0297 µM | apparent Kd [2]: 0.0269 µM

AAACACGGACAUGAGGAUCACCCAUGUGGCGAAAGCCUUGGGAGAAGGCCGAUUGCAAAGCAAUCGGAGGAUAUUCGUACCGUG
apparent Kd [3]: 0.237 µM | apparent Kd [4]: 0.0138 µM

AAUGUUGUUGUGAGGAUAUCGUAGUUAUUUUGAAACGAGAAGGCACAUGAGGAUCACCCAUGUUUGUUGAUGGU
apparent Kd [1]: 0.0229 µM | apparent Kd [2]: 0.0479 µM

CGCUACGUUUCGUAGCAGCUAGGUGAGGAUAUUCAAUUUUUCACAUGAGGAUCACCCAUGUAUGUGAAGAAGGCGCCUAGAAAU
apparent Kd [3]: 0.0107 µM | apparent Kd [4]: 0.00496 µM

AAAUUUAACGAAGGAUAUGCUUACAUGAGGAUCACCCAUGUGUGCCUUGUGAUGCUGAUUAAGUUGCAGAAGGUCGUAUACAUA
apparent Kd [1]: 0.124 µM | apparent Kd [2]: 0.414 µM

UUCAAGGAAGGAUAUCUCGGCCCGGACAUGAGGAUCACCCAUGUUGUUUUUAGAUUCGUGAGAGAAGGUCUUAUAU
apparent Kd [1]: 0.0388 µM | apparent Kd [2]: 0.0265 µM

UUACAUACAAAGUUACAUGAGGAUCACCCAUGUUUAUUGGGAAGAAGGGUAACAUUAUUAAAUAUAUAGGAUAUUUCACAAUUG
apparent Kd [3]: 0.558 µM | apparent Kd [4]: 0.359 µM

ACAAAGAGCCAAGGAUAUACGUCGUCGAGCCCUCCCGUAGUGGCCAGCACAUGAGGAUCACCCAUGUAGAAGGUGGCUGUAGUC
apparent Kd [1]: 0.0201 µM | apparent Kd [2]: 0.0386 µM

AGUAACAGAGGAUAUACUAUUUUAUGUGUUUGUUAUUUUAAACAUGAGGAUCACCCAUGUAGAAGGCUGAAUAA
apparent Kd [1]: 0.0218 µM | apparent Kd [2]: 0.0241 µM

CAUCAAAGAAUACCAGGGCAUUAAUGAGAAGGCCAACCACAUGAGGAUCACCCAUGUACGGGAGUGGAGGAUAUCAGUGGGCCG
apparent Kd [3]: 0.0525 µM | apparent Kd [4]: 0.00643 µM

CCAGGCAGUGUGAGGAUAUGCUGGUGCUUGCAUCAGCAGAAGGCACAUGAGGAUCACCCAUGUGAAGAGCUUGG
apparent Kd [1]: 0.0276 µM | apparent Kd [2]: 0.131 µM

AGGUACAUCAUAGGAUAUCGUGUGUAAACAUGAGGAUCACCCAUGUCAUCCGAGAGUAUAUCGACCGAGAAGGGUGAUGUACCU
apparent Kd [3]: 0.022 µM | apparent Kd [4]: 0.0325 µM

AGGAAACAUGAGGAUCACCCAUGUAAAAGGUGGUUAGGAUAUGCAAAAAGAAAAAGAAAAGCAGAAGGGACAAGAA
apparent Kd [3]: 0.561 µM | apparent Kd [4]: 0.635 µM

AGGUACUAGGGAGGAUAUGGGAAGAUACAUGAGGAUCACCCAUGUUUAAGAAUGCCGAGAGGCAACUAGAAGGCCCUAGUACCU
apparent Kd [3]: 0.454 µM | apparent Kd [4]: 0.0198 µM

UGUAUUAAUGGAGGAUAUCGAUAUCAAACAUGAGGAUCACCCAUGUUGAGGAUCACCCAUGUCCACGAGAAGGCUGGCGUACGU
apparent Kd [3]: 0.0166 µM | apparent Kd [4]: 0.0181 µM

AUUGAGUGGUCAGGAUAUGUACGGCCUACCGCACAUGAGGAUCACCCAUGUCGCCAAGGAGGACGACAGAAGGGACAACGAAUG
apparent Kd [3]: 0.0435 µM | apparent Kd [4]: 0.00883 µM

UUAUAUAGUGUGAGGAUAUGCUGGUCCUUGGAUCAGCAGAAGGCACAUGAGGAUCACCCAUGUAGUUUAUUUUA
apparent Kd [1]: 0.029 µM | apparent Kd [2]: 0.129 µM

GGAUAGGACAGAGGAUAUACCGAUAGGAUCUACUAUCGAAGAAUCCUCACAUGAGGAUCACCCAUGUAGAAGGCUGUCCUAUCG
apparent Kd [1]: 0.0403 µM | apparent Kd [2]: 0.646 µM

AAACAUGUCCGAGGAUAUCUGGAAACACUUUCAAGAGAAGGCGGACAUGAGGAUCACCCAUGUCUCUCCUCAUCAACUACAAAU
apparent Kd [1]: 0.00871 µM | apparent Kd [2]: 0.0493 µM

AGCUGUGGCCGAGGAUAUCACGAACCAUGGAAAACCAUGGAACUCAAACAUGAGGAUCACCCAUGUGAGAAGGCGGUCUCAGCA
apparent Kd [1]: 0.0211 µM | apparent Kd [2]: 0.0159 µM

AUCAUGUAAGGAUAUCUGACAUGUGACUUCGGUCACUGUUCAGAGAAGGUACAUGAGGAUCACCCAUGUAGAAC
apparent Kd [1]: 0.0767 µM | apparent Kd [2]: 0.0786 µM

GCAAUGCCUGACAUGAGGAUCACCCAUGUUAGAUUGUUAUGUCAGGAUAUUGUCUAGAAACUAGACAAGAAGGGAUGCAUUGCU
apparent Kd [3]: 0.313 µM | apparent Kd [4]: 0.0251 µM

ACGGCAGUCGAAGGAUAUGGUUACAUGAGGAUCACCCAUGUCUAGGGUCUAAUUAGGUAUAAUUACCAGAAGGUCGAAGGCCUA
apparent Kd [1]: 0.0905 µM | apparent Kd [2]: 0.123 µM

UAUUUACAUGAGGAUCACCCAUGUUAGGAUAUGUUUCUAUCGUCGAAAGAUGAUAUUUGCAGAAGGGACUUUAU
apparent Kd [1]: 0.0276 µM | apparent Kd [2]: 0.0251 µM

UCCUUGUCCUGAGGAUAUCCGUGGUUACCUAAAGGAGAAGGCAGGACAUGAGGAUCACCCAUGUACCCAGAAAACGUGCAGAGU
apparent Kd [1]: 0.234 µM | apparent Kd [2]: 0.126 µM

AAGGUGUUAGGAUAUCGAAGGUUGUGGCAGGCGGGAAUUUGCGAGAAGGAACAUGAGGAUCACCCAUGUAAAAU
apparent Kd [1]: 0.0244 µM | apparent Kd [2]: 0.0258 µM

GCACUGCGAGGAUAUACAUGAGGAUCACCCAUGUGUCGGCAGCGAUGCCAGUACAAAUGUAGAAGGCGCGUAAA
apparent Kd [1]: 0.026 µM | apparent Kd [2]: 0.114 µM

CGCUAGCGAAUAGUAAUAAAAGUACAGGAUAUGUUACAUGAGGAUCACCCAUGUAUUGGGUAAGAACAGAAGGGUACGCUAGCG
apparent Kd [1]: 0.136 µM | apparent Kd [2]: 0.0978 µM

UCUUAUUGCAAGGAUAUGCAAAUUAUUUUUUAAGCAGAAGGUGCAACAUGAGGAUCACCCAUGUUUCCGGGCAA
apparent Kd [1]: 0.0153 µM | apparent Kd [2]: 0.0429 µM

AUCAGCUCGUCAGGAUAUACGUCACUGCGUCAUCAGUGUGGUAAGAUCACAUGAGGAUCACCCAUGUAGAAGGGACGAGCUGAU
apparent Kd [1]: 0.0155 µM | apparent Kd [2]: 0.234 µM

ACAUGAGGAUCACCCAUGUGAUGAUCUCCCAUGUCAUAUUUCAGAAGGCUCGCGUGUUUGAUGAGAGAGGAUAUGGAAUAUGCG
apparent Kd [1]: 0.208 µM | apparent Kd [2]: 0.152 µM

AUCAGCUCGUCAGGAUAUACGUCACUGCGUCAGCAGUGUGGUAAGAUCACAUGAGGAUCACCCAUGUAGAAGGGACGAGCGGAU
apparent Kd [1]: 0.0143 µM | apparent Kd [2]: 0.279 µM

AGGGUGUCGCUCAAUAACAUGAGGAUCACCCAUGUGCAUUAGAGAAGGGACCCGGGCGCGUGGAGUCAGGAUAUCUAUCUGCCA
apparent Kd [1]: 0.0344 µM | apparent Kd [2]: 0.03 µM

Source: the EternaBench riboswitch data
